In ChEMBL document CHEMBL1932992, “Synthesis and anticonvulsant activity of 1-(8-(benzyloxy)quinolin-2-yl)-6-substituted-4,6-diazaspiro[2,4]heptane-5,7-diones” (Eur J Med Chem, 2012):
Active and inactive are the calls of the source.

Columns and labels:
Mus musculus [1] = assay: Neurotoxicity in Kunming mouse assessed as minimal motor impairment at 300 mg/kg, ip after 4 hrs by rotarod test; format: toxicity, organism-based; set-up: dose 300 mg/kg, route intraperitoneal; conditions: in vivo
How it was run: (§1)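 Rotorod screen in trained male Kunming mice dosed ip at 30, 100 or 300 mg/kg in 0.5% methylcellulose, read at 0.5 h and 4.0 h. Mice were placed on a knurled rod 1 in. in diameter turning at 6 rpm. Impairment was failure to stay on the rod for at least 1 min in each of four trials. The value is the minimal dose affecting half or more of the mice.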

Mus musculus [2] = assay: Anticonvulsant activity in Kunming mouse assessed as protection against maximal electroshock-induced seizure at 300 mg/kg, ip after 4 hrs; format: functional, organism-based; set-up: dose 300 mg/kg
How it was run: (§2)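 Male Kunming mice (20 ± 2.0 g) received ip 30, 100 or 300 mg/kg as a suspension in 0.5% methylcellulose, one to four mice per dose. At 0.5 h and 4.0 h, a 60-Hz, 50-mA current was applied for 0.25 s via corneal electrodes. Protection meant no hindlimb tonic extension. The value is the minimal dose protecting half or more of the mice.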

Mus musculus [3] = assay: Anticonvulsant activity in Kunming mouse assessed as protection against maximal electroshock-induced seizure at 300 mg/kg, ip after 0.5 hrs; format: functional, organism-based; set-up: dose 300 mg/kg; how it was run: as §2
Mus musculus [4] = assay: Anticonvulsant activity in ip dosed Kunming mouse assessed as protection against subcutaneous pentylenetetrazole-induced seizure after 4 hrs; format: functional; conditions: read-out: MED
How it was run: (§3)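 Male Kunming mice (20 ± 2.0 g) were given ip doses of 30, 100 or 300 mg/kg in 0.5% methylcellulose, one to four mice per dose. They were then challenged with subcutaneous pentylenetetrazole dissolved in 0.9% saline at 0.5 h and 4.0 h. Protection was the absence of even a threshold seizure (a single clonic spasm lasting at least 5 s). The value is the minimal dose active in half or more of the mice.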

Mus musculus [5] = assay: Anticonvulsant activity in ip dosed Kunming mouse assessed as protection against subcutaneous pentylenetetrazole-induced seizure after 0.5 hrs; format: functional; conditions: read-out: MED; how it was run: as §3
Mus musculus [6] = assay: Neurotoxicity in Kunming mouse assessed as minimal motor impairment at 300 mg/kg, ip after 0.5 hrs by rotarod test; format: toxicity, organism-based; set-up: dose 300 mg/kg, route intraperitoneal; conditions: in vivo; how it was run: as §1
Mus musculus [7] = assay: Anticonvulsant activity in ip dosed Kunming mouse assessed as protection against subcutaneous pentylenetetrazole-induced seizure; format: functional
How it was run: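 Median effective dose in male Kunming mice, groups of 10, given a range of ip doses until at least three points fell between 10–90% seizure protection.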

Mus musculus [8] = assay: Anticonvulsant activity in ip dosed Kunming mouse assessed as protection against maximal electroshock-induced seizure; format: functional
Mus musculus [9] = assay: Anticonvulsant activity in Kunming mouse assessed as protection against subcutaneous pentylenetetrazole-induced seizure at 300 mg/kg, ip after 0.5 hrs; format: functional, organism-based; set-up: dose 300 mg/kg; how it was run: as §3
[10] = Neurotoxicity in ip dosed Kunming mouse assessed as minimal motor impairment after 0.5 hrs by rotarod test; format: toxicity, organism-based; conditions: in vivo
Mus musculus [11] = assay: Anticonvulsant activity in Kunming mouse assessed as protection against subcutaneous pentylenetetrazole-induced seizure at 300 mg/kg, ip after 4 hrs; format: functional, organism-based; set-up: dose 300 mg/kg; how it was run: as §3
Mus musculus [12] = assay: Anticonvulsant activity in ip dosed Kunming mouse assessed as protection against maximal electroshock-induced seizure after 0.5 hrs; format: functional; conditions: read-out: MED; how it was run: as §2
Mus musculus [13] = assay: Anticonvulsant activity in ip dosed Kunming mouse assessed as protection against maximal electroshock-induced seizure after 4 hrs; format: functional; conditions: read-out: MED; how it was run: as §2
Mus musculus [14] = assay: Protective index, ratio of TD50 for ip dosed Kunming mouse to ED50 for ip dosed Kunming mouse by subcutaneous pentylenetetrazole induced seizure test; format: functional
Mus musculus [15] = assay: Protective index, ratio of TD50 for ip dosed Kunming mouse to ED50 for ip dosed Kunming mouse by maximal electroshock seizure test; format: functional

Row | Compound | Activity (Mus musculus [1]) | Activity (Mus musculus [2]) | minimal effective dose (Mus musculus [5]) | Activity (Mus musculus [6]) | Activity (Mus musculus [9]) | Activity (Mus musculus [11]) | minimal effective dose (Mus musculus [12]) | minimal effective dose (Mus musculus [13]) | other results
1 | CCC1(C)CC(=O)NC1=O (stereo not drawn) [ETHOSUXIMIDE] | Non-toxic | inactive | 100 mg/kg | Non-toxic |  |  |  |  | Activity (Mus musculus [3]): inactive; minimal effective dose (Mus musculus [4]): 300 mg/kg
2 | CCCC(CCC)C(=O)[O-].[Na+] [VALPROATE SODIUM] |  |  |  |  |  |  |  |  | ED50 (Mus musculus [7]): 149 mg/kg
3 | CCC1(c2ccccc2)C(=O)NC(=O)NC1=O [PHENOBARBITAL] |  |  |  |  |  |  |  |  | ED50 (Mus musculus [8]): 21.8 mg/kg; ED50 (Mus musculus [7]): 13.2 mg/kg
4 | O=C1NC2(CC2c2ccc3cccc(OCc4ccccc4)c3n2)C(=O)N1c1ccc(Cl)cc1 (racemic) |  | inactive |  |  | inactive | inactive | 300 mg/kg |  | MTD at 0.5 h [10]: 100 mg/kg
5 | O=C1NC(=O)C2(CC2c2ccc3cccc(OCc4ccccc4)c3n2)N1 (racemic) | Non-toxic | inactive | 300 mg/kg |  |  | inactive | 300 mg/kg |  | MTD at 0.5 h [10]: 300 mg/kg
6 | O=C1NC(=O)C(c2ccccc2)(c2ccccc2)N1 [PHENYTOIN] |  |  |  |  | inactive | inactive | 30 mg/kg | 30 mg/kg | ED50 (Mus musculus [7]): > 300 mg/kg
7 | CCC(CO)N1C(=O)NC2(CC2c2ccc3cccc(OCc4ccccc4)c3n2)C1=O (racemic) | Non-toxic |  | 100 mg/kg | Non-toxic |  |  | 30 mg/kg | 30 mg/kg | ED50 (Mus musculus [8]): 8.6 mg/kg; TD50 at 0.5 h [10]: 365 mg/kg; Ratio TD50/ED50 (Mus musculus [14]): 1.7; minimal effective dose (Mus musculus [4]): 300 mg/kg; ED50 (Mus musculus [7]): 212 mg/kg; Ratio TD50/ED50 (Mus musculus [15]): 26.8
8 | COc1ccc(N2C(=O)NC3(CC3c3ccc4cccc(OCc5ccccc5)c4n3)C2=O)cc1 (racemic) | Non-toxic |  | 300 mg/kg | Non-toxic |  | inactive | 30 mg/kg | 100 mg/kg | ED50 (Mus musculus [8]): 19.5 mg/kg; TD50 at 0.5 h [10]: 433 mg/kg; Ratio TD50/ED50 (Mus musculus [14]): 1.6; ED50 (Mus musculus [7]): 279 mg/kg; Ratio TD50/ED50 (Mus musculus [15]): 22.2
9 | CN1C(=O)NC2(CC2c2ccc3cccc(OCc4ccccc4)c3n2)C1=O (racemic) |  | inactive |  | Non-toxic | inactive |  | 100 mg/kg |  | minimal effective dose (Mus musculus [4]): 300 mg/kg
10 | NC(=O)N1c2ccccc2C=Cc2ccccc21 [CARBAMAZEPINE] |  |  |  |  |  |  |  |  | ED50 (Mus musculus [8]): 8.8 mg/kg; ED50 (Mus musculus [7]): > 100 mg/kg
11 | O=C1NC2(CC2c2ccc3cccc(OCc4ccccc4)c3n2)C(=O)N1C1CCCCC1 (racemic) |  |  | 300 mg/kg | Non-toxic |  | inactive | 300 mg/kg | 300 mg/kg | 
12 | O=C1NC2(CC2c2ccc3cccc(OCc4ccccc4)c3n2)C(=O)N1c1ccc(C(F)(F)F)cc1 (racemic) |  |  |  | Non-toxic | inactive |  | 300 mg/kg | 300 mg/kg | minimal effective dose (Mus musculus [4]): 300 mg/kg
13 | Cc1ccc(N2C(=O)NC3(CC3c3ccc4cccc(OCc5ccccc5)c4n3)C2=O)cc1 (racemic) |  | inactive |  | Non-toxic | inactive | inactive | 100 mg/kg |  | 
14 | O=C1NC2(CC2c2ccc3cccc(OCc4ccccc4)c3n2)C(=O)N1c1ccccc1 (racemic) |  |  |  |  | inactive | inactive |  | 300 mg/kg | MTD at 0.5 h [10]: 300 mg/kg; Activity (Mus musculus [3]): inactive
15 | O=C1NC2(CC2c2ccc3cccc(OCc4ccccc4)c3n2)C(=O)N1Cc1ccccc1 (racemic) |  |  | 300 mg/kg | Non-toxic |  | inactive |  | 300 mg/kg | Activity (Mus musculus [3]): inactive
16 | O=C1NC2(CC2c2ccc3cccc(OCc4ccccc4)c3n2)C(=O)N1c1ccc([N+](=O)[O-])cc1 (racemic) | Non-toxic |  | 300 mg/kg | Non-toxic |  | inactive |  | 300 mg/kg | Activity (Mus musculus [3]): inactive
17 | CC(C)N1C(=O)NC2(CC2c2ccc3cccc(OCc4ccccc4)c3n2)C1=O (racemic) | Non-toxic |  | 100 mg/kg | Non-toxic |  | inactive | 300 mg/kg | 100 mg/kg | 
18 | O=C1NC2(CC2c2ccc3cccc(OCc4ccccc4)c3n2)C(=O)N1c1cc(Cl)cc(Cl)c1 (racemic) | Non-toxic | inactive | 300 mg/kg |  |  | inactive |  |  | MTD at 0.5 h [10]: 300 mg/kg; Activity (Mus musculus [3]): inactive
19 | O=C1NC2(CC2c2ccc3cccc(OCc4ccccc4)c3n2)C(=O)N1c1ccc(Br)cc1 (racemic) |  |  |  |  | inactive | inactive |  | 300 mg/kg | MTD at 0.5 h [10]: 100 mg/kg; Activity (Mus musculus [3]): inactive
20 | O=C1NC2(CC2c2ccc3cccc(OCc4ccccc4)c3n2)C(=O)N1c1ccc(F)cc1 (racemic) |  | inactive |  | Non-toxic | inactive | inactive | 300 mg/kg |  | 
21 | CCCCN1C(=O)NC2(CC2c2ccc3cccc(OCc4ccccc4)c3n2)C1=O (racemic) | Non-toxic | inactive |  | Non-toxic | inactive |  | 300 mg/kg |  | minimal effective dose (Mus musculus [4]): 300 mg/kg
